# Results reported in the EternaBench riboswitch data.
# System: MS2 coat protein
# Experiment: apparent Kd, MS2 coat protein; higher = weaker binding; RNA-MaP array; FMN 200 µM where present
# Outline: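 The apparent Kd is reported as the median of filtered per-cluster binding-curve fits. To get these curves, designs transcribed by stalled E. coli RNA polymerase on Illumina sequencing-chip clusters were titrated with SNAP-549-labelled MS2 coat protein from 0.7 or 1.5 nM, doubling to 3 µM. Titrations were run without and then with constant ligand in 100 mM Tris-HCl pH 7.5, 80 mM KCl, 4 mM MgCl2, BSA, DTT, yeast tRNA and Tween-20, and green signal was normalised to red-channel RNA signal and control-cluster median Fmax.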
# [1] = designed as: OFF switch for flavin mononucleotide, no ligand
# [2] = ligand present: flavin mononucleotide, designed as: OFF switch for flavin mononucleotide
# [3] = designed as: ON switch for flavin mononucleotide, no ligand
# [4] = ligand present: flavin mononucleotide, designed as: ON switch for flavin mononucleotide
Sequence,apparent Kd [1] [nM],apparent Kd [2] [nM],apparent Kd [3] [nM],apparent Kd [4] [nM]
ACGUUGUCAGGAUAUCGUUAAUUUAGUUGUUUGUAUUAGUUCGAGAAGGGACAUGAGGAUCACCCAUGUUUGCU,24.4,27.1,–,–
UAUGAACAUGAGGAUCACCCAUGUGGUAAGAUCACAGGAUAUCACCUCGGACGUGCGAUGUGAGAAGGGUGAUGGU,–,–,585,113
AAACAUGUCCGAGGAUAUCUGGAAACAUUUCCAAGAGAAGGCGGACAUGAGGAUCACCCAUGUCUCUCCUCAUCAAAUCCAAGU,24.6,287,–,–
AGGAAGUGAGGAUAUGCAUCAUAUAGUGGACGCUAUAGAAUGUAGAAGGCACAUGAGGAUCACCCAUGUUUAAA,30.2,29.3,–,–
CUGAUGUUAGGAUAUCAGGCGCCCGCCACUGGCAAGGCGCAUGAGAAGGGACAUGAGGAUCACCCAUGUAGUAA,26.3,55.7,–,–
CGAUCGUUGCAGAAGGUUAAAAUUUUAUCUACAUGUUUAACAUGAGGAUCACCCAUGUUUAUGAUGAAGGAUAUGCAAGGGUCG,6.76,6.18,–,–
ACAUGAGGAUCACCCAUGUAGAAGGAGAGGGCAGAAUUUACGCAGGAUAUGCAUUUUUGGGAAAAGUAGAAGGGUGAGGGCGGA,–,–,36.4,25.2
AAGCAUUGGCUUCUCAUCUACAUGAGGAUCACCCAUGUCGGGAGAAGGAGGCGUUGACAACUAGCCUAGGAUAUCCUAACGUGC,6.74,7.26,–,–
UGGGCUACGUGGUCCGCCAGACGUAGAAGGGUCUACAUGAGGAUCACCCAUGUGACCGUUAGUGGACAGGAUAUACGCGGAGUG,8.38,22.8,–,–
CUCUUACAUGAGGAUCACCCAUGUGUUGUCGUGGGAGGAUAUCCUGGUUCGGUGGCGUUGGGAGAAGGCCUAUGUC,–,–,722,242
CCAUUUACUGAGGAUAUUGCAUCACCCGACUGAUAAGAAGGCAGAACAUGAGGAUCACCCAUGUGGGUACUCAC,73.7,105,–,–
AACUAACAUGAGGAUCACCCAUGUCAGGAUAUGCAACGAUCGAUCGAUCGAUCGAUCAGCAGAAGGGACACUAA,20.1,36,–,–
ACUUCUAAGCAGAAGGCAGUCAUAGUAUUCGUCAUGUAGACAUGAGGAUCACCCAUGUAUAGUACUGAGGAUAUGCUUGGAUAG,24,24.4,–,–
GAUACGUCAGGAUAUCUGAUGUCUAACUUCGGUUAGACAUCAGAGAAGGGACAUGAGGAUCACCCAUGUAUCAG,50.4,61.1,–,–
CCAUUCAGAGGAUAUGCGCAUAGAUAAGACUUUUUUUUUUAACAUGAGGAUCACCCAUGUAGAAGGCUGUAACC,23.2,23.1,–,–
AAUUUACAGGGAGGAUAUACAUGAGGAUCACCCAUGUAAUCAUAUGAUAUUUUUUUUGUAUGAGUGUAGAAGGCCCAAAUAAAA,9.32,11.1,–,–
UGGUACUAGGGAGGAUAUGGGAAGAUACAUGAGGAUCACCCAUGUUUAACAAUGCCGAGAGGCAACUAGAAGGCCCUAGUACCU,–,–,227,15.5
GUGCCUUGGGAGAAGGCCCAAUGCAAAGCAUCGGGAGGAUAUUCAUAUAAUAAAUAAACAUGAGGAUCACCCAUGUGGCACAAA,–,–,447,33
CAGUACUGAGGAUAUACAUGAGGAUCACCCAUGUGUUCCUUGUAGGAUAUCCGCAAAAGUAGAAGCCAGAAGGAGAUGUGCCUA,200,119,–,–

Sequence,apparent Kd [1] [nM],apparent Kd [2] [nM],apparent Kd [3] [nM],apparent Kd [4] [nM]
ACAUAAAUUCGAGGAUAUCGGUGAUAAAGAAGACGAGAAGGCGAUUUAAGAUAUAUGGUUAAAGACAUGAGGAUCACCCAUGUA,–,–,32.1,29.7
AACAGUACAGGAUAUACAUGAGGAUCACCCAUGUGAGAAUUAAGUGGCGUACCACUAAGUAGAAGGGUACUGGA,51.6,151,–,–
UCGACGAAAGUCGAACGAUGUAGCAGAAGGACAUGAGGAUCACCCAUGUCAGCUGUAACAGCCAUGUAGGAUAUGCUACAUCGA,3.96,5.54,–,–
GGGAGUGGAGGGAAUAACAUGAGGAUCACCCAUGUAUGGGAGAGAAGGCAGGUUGGAGGGCGAUCUGAGGAUAUUUAGACUCUU,–,–,19.9,13.5
UACAGACAUGAGGAUCACCCAUGUGAGGAUAUCGGUACCGAUGGCAUAAUCUGCUCGGCGAGAAGGCACAGUGU,28,48.4,–,–
UGAGUGCGUGUUAGGAUAUGGUUUGGUGUUUCGGGCUAGAAGGGACAUGAGGAUCACCCAUGUAACUGGCGGGU,53.3,51,–,–
UUAAAACGUGUGAGGAUAUCGAGAGUAGCUGAUCUCGAGAAGGCACAUGAGGAUCACCCAUGUGGCCUGCACCG,14.6,14.7,–,–
CCCAAACUUGGGUUUAAUGGUUCAUAGGAUAUGCUUGUACAUGAGGAUCACCCAUGUACUAUUGUGCAGAAGGGUGCAUGGCAA,–,–,39.8,26.3
CGUCCACAUGAGGAUCACCCAUGUCAGGAUAUACAAAUGCCAGGUCGCGGGCCAGGCGGUAGAAGGGACGUGGC,23.1,18.6,–,–
GCCGGAGAAGGAUAUACAUGAGGAUCACCCAUGUUCUUGGGCGAAAUAAAUUCCUAGAGUAGAAGGUCUAGGCA,18.7,41.5,–,–
AACCGCGAUCGGCCUGGCACGUCGAGAAGGGUACGUGACCUGCUUUACAUGAGGAUCACCCAUGUACAGGAUAUCGAAUAGCCG,6.2,6.68,–,–
UACCUCACUUCUUUGACUCACAUGAGGAUCACCCAUGUAAUAUAGGAUAUGCAUUUUAUUUCUUUGCAGAAGGAUAUUAGUUUU,42.8,79.2,–,–
AACUAACAUGAGGAUCACCCAUGUUGCAGCGGUUGAGGAUAUGUGGGUGAAAAUAGCAUGGCAGAAGGCGAGUGUA,–,–,120,238
AAUACACUCUAGGAUAUUCAUGCCAGCAGUAUCGAAGAAGGAGAGACAUGAGGAUCACCCAUGUGGAAGCUCCU,13.1,16.4,–,–
GGUUGGCGAGGAUAUACAUGAGGAUCACCCAUGUGGUCCUGCGGUGGAAUCGCCCUUUGUAGAAGGCGCGGGUC,49.5,44.7,–,–
ACGGAGACACAAAUGUUCCACGGUGCAGAAGGGUCCCUCACAUGAGGAUCACCCAUGUAACUCGGACAGGAUAUGCUCCUGGGA,–,–,135,9.78
AAAUCCUACGAAGGAUAUACAAACAUGAGGAUCACCCAUGUGUGUUUCGUGUAACUGGAAUUCGGGUAGAAGGUCGUAGACAUA,33.2,20.8,–,–
CAUGUCUGAGGAUAUCGUUUUUUGUACAUGAGGAUCACCCAUGUCCUAUUUUUUUUAUUUCGAGAAGGCAGUGUAU,47.7,37.7,–,–
AACCGUGCGGAGGAUAUUGAUAUCCCAGUCUAUCAAGAAGGCUGCACAUGAGGAUCACCCAUGUGAUCCGUGCU,21.2,116,–,–

Sequence,apparent Kd [1] [nM],apparent Kd [2] [nM],apparent Kd [3] [nM],apparent Kd [4] [nM]
GUGCACACUCGAGGAUAUCGGAGUUUUCUUCUUUGAGAAGGCGAUUCGUGCCGUGUUAUUUUGGACAUGAGGAUCACCCAUGUG,–,–,66,36.8
GUCAAAACCAUACUGGUCGACGGUCAGGAUAUACAUGAGGAUCACCCAUGUGCUAUUGAUACUAUGUAGAAGGGACCCACCGCA,16.2,30,–,–
UAAAAGGCAGGAUAUGCAGGUGACCCGACUCGCCGGGCUAAACAUGAGGAUCACCCAUGUAGAAGGGCCAAAAG,15.7,43.6,–,–
UCAUUAUAAAUCCAUCAUAACUACAUGAGGAUCACCCAUGUGCAGGAUAUCGAUAAUUUAACUAACGAGAAGGGCAUUUACAGA,37.6,139,–,–
CUUUUGUGAGGAUAUCAGGUGUGCUAGCGUACUGGUACAUCUGAGAAGGCACAUGAGGAUCACCCAUGUUCCUC,42.2,238,–,–
GUAGAGUCAGGAUAUACGAGAUCGAAAGAUCGGCGAUCCAUACAUGAGGAUCACCCAUGUAGAAGGGACUCUAC,15.6,148,–,–
CGGUGACGUGUAGGAUAUGGCGAUGGGUUUUGGCCAGAAGGACAUGAGGAUCACCCAUGUGGUAGAGGGCUGGCGGCCGCCCGU,26.5,60,–,–
AGGCUCACAGGAUAUCUCCACGGUAACAUGAGGAUCACCCAUGUCUCAUUUUCUCGUGCAAGAGAAGGGUGAGCGG,435,455,–,–
UGUACCGUUGGAACGCGUCGAGUACAUGAGGAUCACCCAUGUCAGGAUAUGUGGCGAAAGGUAGCACAGAAGGGACAUAGAAGA,32.6,92.3,–,–
AGCUACACCCAGAAGGACAUGAGGAUCACCCAUGUAGGAUAUGGGACACACAGUGCCAUGUAGAGAAAUUACGCUAGUGUAGCG,–,–,14.3,8.42
AUCUUGUCAGGAUAUCUGACAAGUGACGAAAGUCACAGUUCAGAGAAGGUACAUGAGGAUCACCCAUGUAGAAC,19.4,19.2,–,–
GUACCUUAUGAGAAGGCGAUCAUGAAACAUGAUCGAGGAUAUCAUGUAAACAUGAGGAUCACCCAUGUAUGGGUAUUAUGGUAC,–,–,191,25.6
UUUACAUGAGGAUCACCCAUGUAUAGAACGGUUAAUCAAAGUGAGGAUAUACAUAAUUUUGUAUUGUAGAAGGCACUGGGUACA,–,–,15.2,19.3
AUGACAGGCAGAGCGCAACGGCGUACAUGAGGAUCACCCAUGUAGGAUAUGCUACACAAAGUGUAGCAGAAGGACAUGCGACGC,23.4,42.2,–,–
UUUUAUUAGUAAGGAUAUACUAGCGAUUAGCUUGUAGAAGGUACAGUCUUAUGUAUAGCAUGUUAACAUGAGGAUCACCCAUGU,–,–,20.9,14
CUUUUGUGAGGAUAUCAGUAGUAAAAAAAUAAUAUUACUACUGAGAAGGCACAUGAGGAUCACCCAUGUUCCUC,36,276,–,–
CCGUUUUGAGGAUAUCCACCCUCAUACAUGAGGAUCACCCAUGUUCACCCUUGGGUUCCCGGAGAAGGCAGUUUUC,1120,828,–,–
AGAAACUACGAGAAGGACAUAUGAUUAAGACGAAACAUGAGGAUCACCCAUGUAGGAUAUCGUAGUUUCAGGAUCGUGAGAUCA,7.21,17.8,–,–
